In article PMC9292928 (British Journal of Pharmacology, 2021):
“Also recorded” adds a separate entry of the source. Where two headings read alike, the source gives them in different places.

Assays:
[1] = tested on: hyperthermia‐induced seizures in Scn1a +/− mice; conditions: cited from earlier work
[2] = Solubility of dosing preparations; assay type: physicochemical; conditions: for State of dosing preparation: ethanol:Tween 80:saline (1:1:18), 10 ml·kg−1, CBGV 100, CBDV 60, CBG 30 mg·kg−1; for Aqueous solubility: reason for not testing 100 mg·kg−1
[3] = tested on: hyperthermia‐induced seizures in Scn1a +/− mice; test: Hyperthermia-induced seizures in Scn1a+/− mice; assay type: in vivo, mouse; conditions: for Effective (anticonvulsant) dose against hyperthermia-induced seizures: i.p.
Outline: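 Male and female Scn1a+/− F1 mice (congenic 129S6 heterozygotes × C57BL/6J), P14–16, got a single i.p. dose of vehicle or test compound, n = 12–18. Pretreatment time was set per compound from time-to-peak data (15–120 min), with matched vehicle controls. A rectal probe went in 15 min before, followed by 5-min acclimation. Core temperature was raised 0.5°C every 2 min until the first clonic convulsion with loss of posture, or to 42.5°C held 3 min. Thresholds were compared by log-rank Mantel–Cox.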

[4] = Plasma concentrations in experimental Scn1a+/− mice; assay type: in vivo, mouse
Outline: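 Acute cohorts (n = 5–10) were anaesthetised with isoflurane directly after the hyperthermia protocol, and whole blood was taken by cardiac puncture. Plasma was stored at −80°C. Subchronic cohorts received drug orally in chow, with plasma collected on P31 within 30 min of lights on. Clobazam pretreatment was 30 min and test compound pretreatment 45 min before the hyperthermia time point.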

[5] = molecular target: cannabinoid CB1 receptor (Homo sapiens, UniProt P21554); test: Eurofins DiscoverX PathHunter β-arrestin GPCR screen, CB1; assay type: cell-based; conditions: 3 μM
[6] = molecular target: T1, concatenated human γ2–β2–α1–β2–α1 GABA receptor (Homo sapiens, UniProt P14867+P18507+P47870); test: Two-electrode voltage clamp, GABA-evoked currents in Xenopus oocytes; assay type: cell-based
Outline: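 Two-electrode voltage clamp used Xenopus oocytes expressing concatenated human γ2–β2–α1–β2–α1 receptors. GABA (15 μM) was applied three times with 7–12 min washout, and currents were normalised to the mean of the last two applications. Preincubation was 60 s. Per cent modulation came from a published equation, and the Hill equation fit gave Imax and EC50, n = 5.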

[7] = molecular target: T2, GPR55 (Homo sapiens, UniProt Q9Y2T6); test: Eurofins DiscoverX PathHunter β-arrestin GPCR screen, GPR55; assay type: cell-based; conditions: 3 μM
[8] = tested on: spontaneous GTCS and survival of Scn1a +/− mice; test: Spontaneous seizures; assay type: in vivo, mouse
Outline: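 Male and female Scn1a+/− mice were primed with one hyperthermia-induced seizure at P18. They were cooled on a pad to a 37°C core temperature at the onset of clonic convulsion. Test compound was then given subchronically in chow. Spontaneous GTCS were counted blind from continuous video over 60 h, and dosing continued to P30 for survival. Seizure-free proportion was analysed by Fisher's exact test; frequency by one-way ANOVA with Dunnett's test.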

[9] = molecular target: T1, concatenated human γ2–β2–α1–β2–α1 GABA receptor; test: GABAA receptor desensitization assay in Xenopus oocytes; assay type: cell-based; conditions: 10 μM CBGA, 180-s preincubation, 1 mM GABA; 103 ± 3% without preincubation
[10] = tested on: 6‐Hz threshold test, Swiss male mice; test: 6-Hz threshold test; assay type: in vivo, mouse; conditions: n = 12; for CC50 vs vehicle, 6-Hz threshold test: 45 min pretreatment
[11] = ref Anderson, Low, et al., 2019; cited from earlier work
[12] = molecular target: human TRPV1 (Homo sapiens, UniProt Q8NER1); test: TRPV1 intracellular calcium assay; assay type: cell-based
[13] = molecular target: T2, GPR55; test: GPR55 ERK phosphorylation assay in HEK293 cells; assay type: cell-based; conditions: for EC80 concentration for GPR55 activation (pERK): agonist alone
[14] = tested on: 168 GPCRs and 74 orphan GPCRs; test: Eurofins DiscoverX PathHunter β-arrestin GPCR screen; assay type: cell-based; conditions: 3 μM
[15] = molecular target: cannabinoid CB2 receptor (Homo sapiens, UniProt P34972); test: Eurofins DiscoverX PathHunter β-arrestin GPCR screen, CB2; assay type: cell-based; conditions: 3 μM
[16] = tested on: MES‐induced seizures; conditions: ref Hawkins et al., 2017; Luszczki et al., 2003; Miller et al., 1986; cited from earlier work
[17] = tested on: Scn1a +/− mice; conditions: ref Hawkins et al., 2017; Luszczki et al., 2003; Miller et al., 1986; cited from earlier work
[18] = tested on: MES threshold test, Swiss male mice; test: Maximal electroshock; assay type: in vivo, mouse; conditions: 300 mg·kg−1, 15 min prior, n = 12
Outline: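 Swiss male mice, n = 12; the positive control was given 15 min before shock. Corneal electroshocks were 60 Hz, 0.4 s, 0.5-ms rectangular pulses, starting at 50 mA. A blinded observer scored GTCS with full hindlimb extension (hindlimbs at 180° to torso).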

[19] = tested on: pentylenetetrazole (PTZ)‐induced seizures; conditions: ref Hill et al., 2010; cited from earlier work
[20] = over all doses tested, single i.p., Scn1a+/− mice P14–16
[21] = acute i.p., CBGA 30 mg·kg−1 + clobazam 1 mg·kg−1
[22] = 100 mg·kg−1 single i.p., Scn1a+/− mice P14–16
[23] = 30 mg·kg−1 single i.p., Scn1a+/− mice P14–16
[24] = Scn1a+/− mice, ref Anderson et al., 2021

T2 sequence (Q9Y2T6 whole entry): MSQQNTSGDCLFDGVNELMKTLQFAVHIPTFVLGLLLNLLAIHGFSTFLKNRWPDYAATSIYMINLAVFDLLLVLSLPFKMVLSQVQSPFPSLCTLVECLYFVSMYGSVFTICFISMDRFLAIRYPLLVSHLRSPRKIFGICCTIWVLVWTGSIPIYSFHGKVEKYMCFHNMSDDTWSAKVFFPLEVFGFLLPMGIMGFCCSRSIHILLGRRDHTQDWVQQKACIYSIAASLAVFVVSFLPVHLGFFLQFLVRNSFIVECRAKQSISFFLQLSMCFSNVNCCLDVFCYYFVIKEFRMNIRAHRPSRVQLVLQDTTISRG
human TRPV1, sequence (Q8NER1 whole entry): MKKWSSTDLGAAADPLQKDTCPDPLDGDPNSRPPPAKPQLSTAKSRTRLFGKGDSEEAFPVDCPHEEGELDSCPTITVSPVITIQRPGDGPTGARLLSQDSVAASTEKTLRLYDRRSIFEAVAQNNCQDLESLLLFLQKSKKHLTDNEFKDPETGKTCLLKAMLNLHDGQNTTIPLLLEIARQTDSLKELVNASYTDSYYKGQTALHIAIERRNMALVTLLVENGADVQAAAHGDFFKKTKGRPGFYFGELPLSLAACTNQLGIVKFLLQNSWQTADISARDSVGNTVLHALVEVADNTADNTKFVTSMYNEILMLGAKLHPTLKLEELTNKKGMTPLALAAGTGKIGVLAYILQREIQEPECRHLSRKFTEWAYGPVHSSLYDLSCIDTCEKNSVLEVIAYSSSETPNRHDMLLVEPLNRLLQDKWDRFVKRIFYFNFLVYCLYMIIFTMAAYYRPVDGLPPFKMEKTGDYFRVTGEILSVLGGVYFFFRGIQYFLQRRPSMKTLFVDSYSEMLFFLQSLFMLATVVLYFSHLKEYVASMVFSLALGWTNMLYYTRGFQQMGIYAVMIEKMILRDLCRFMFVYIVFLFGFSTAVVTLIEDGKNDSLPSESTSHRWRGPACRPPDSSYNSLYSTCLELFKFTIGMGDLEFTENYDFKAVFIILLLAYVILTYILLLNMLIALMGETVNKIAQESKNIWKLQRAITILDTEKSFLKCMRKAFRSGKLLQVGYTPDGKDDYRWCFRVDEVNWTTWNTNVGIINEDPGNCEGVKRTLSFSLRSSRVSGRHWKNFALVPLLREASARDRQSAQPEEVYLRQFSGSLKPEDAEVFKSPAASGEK
T1 sequence (P14867 28-456): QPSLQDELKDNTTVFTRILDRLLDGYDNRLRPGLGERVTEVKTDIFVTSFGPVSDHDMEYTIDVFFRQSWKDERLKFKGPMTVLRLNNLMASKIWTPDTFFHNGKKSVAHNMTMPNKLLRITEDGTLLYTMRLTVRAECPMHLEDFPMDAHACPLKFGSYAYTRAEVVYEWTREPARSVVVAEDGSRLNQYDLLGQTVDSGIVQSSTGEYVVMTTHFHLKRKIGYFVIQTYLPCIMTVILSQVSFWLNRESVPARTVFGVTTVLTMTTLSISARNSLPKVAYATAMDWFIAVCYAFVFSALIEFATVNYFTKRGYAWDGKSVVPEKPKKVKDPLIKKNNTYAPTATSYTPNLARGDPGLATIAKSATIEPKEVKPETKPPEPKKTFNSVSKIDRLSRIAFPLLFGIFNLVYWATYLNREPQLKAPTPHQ
T1 sequence (P47870 26-512): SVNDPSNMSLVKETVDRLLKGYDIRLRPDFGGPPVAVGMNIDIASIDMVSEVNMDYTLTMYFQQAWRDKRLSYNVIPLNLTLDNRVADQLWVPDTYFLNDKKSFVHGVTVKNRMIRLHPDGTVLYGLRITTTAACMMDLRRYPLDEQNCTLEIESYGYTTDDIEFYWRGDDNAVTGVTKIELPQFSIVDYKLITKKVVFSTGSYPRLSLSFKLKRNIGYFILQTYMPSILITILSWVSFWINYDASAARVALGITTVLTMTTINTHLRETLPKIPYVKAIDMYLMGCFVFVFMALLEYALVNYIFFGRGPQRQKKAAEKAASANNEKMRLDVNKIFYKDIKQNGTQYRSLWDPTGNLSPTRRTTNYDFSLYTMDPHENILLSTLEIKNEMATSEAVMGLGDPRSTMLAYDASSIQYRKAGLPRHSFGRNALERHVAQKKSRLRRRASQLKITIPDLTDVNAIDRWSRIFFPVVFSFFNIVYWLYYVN
T1 sequence (P18507 40-475): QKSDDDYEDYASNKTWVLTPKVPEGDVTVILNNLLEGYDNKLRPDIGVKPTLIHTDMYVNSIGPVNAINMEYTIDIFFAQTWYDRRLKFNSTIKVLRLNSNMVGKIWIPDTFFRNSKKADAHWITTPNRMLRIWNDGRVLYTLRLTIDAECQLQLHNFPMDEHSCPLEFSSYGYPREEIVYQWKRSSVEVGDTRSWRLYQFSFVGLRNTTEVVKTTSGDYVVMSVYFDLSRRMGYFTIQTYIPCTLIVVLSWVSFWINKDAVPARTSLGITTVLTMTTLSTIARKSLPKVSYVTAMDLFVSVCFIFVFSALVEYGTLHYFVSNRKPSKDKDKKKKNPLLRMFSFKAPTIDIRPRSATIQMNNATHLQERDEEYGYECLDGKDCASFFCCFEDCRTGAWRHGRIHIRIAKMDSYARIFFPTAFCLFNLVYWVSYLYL
cannabinoid CB2 receptor, sequence (P34972 whole entry): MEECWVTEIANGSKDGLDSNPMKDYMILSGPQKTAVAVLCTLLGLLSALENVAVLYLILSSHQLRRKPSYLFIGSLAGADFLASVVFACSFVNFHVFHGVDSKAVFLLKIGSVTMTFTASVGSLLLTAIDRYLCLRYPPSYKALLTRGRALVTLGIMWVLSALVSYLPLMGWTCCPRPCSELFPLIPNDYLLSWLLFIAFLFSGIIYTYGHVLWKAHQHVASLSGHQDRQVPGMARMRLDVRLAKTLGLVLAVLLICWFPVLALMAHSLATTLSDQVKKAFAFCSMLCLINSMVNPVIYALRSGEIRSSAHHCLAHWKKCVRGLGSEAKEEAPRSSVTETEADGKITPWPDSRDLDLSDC
cannabinoid CB1 receptor, sequence (P21554 whole entry): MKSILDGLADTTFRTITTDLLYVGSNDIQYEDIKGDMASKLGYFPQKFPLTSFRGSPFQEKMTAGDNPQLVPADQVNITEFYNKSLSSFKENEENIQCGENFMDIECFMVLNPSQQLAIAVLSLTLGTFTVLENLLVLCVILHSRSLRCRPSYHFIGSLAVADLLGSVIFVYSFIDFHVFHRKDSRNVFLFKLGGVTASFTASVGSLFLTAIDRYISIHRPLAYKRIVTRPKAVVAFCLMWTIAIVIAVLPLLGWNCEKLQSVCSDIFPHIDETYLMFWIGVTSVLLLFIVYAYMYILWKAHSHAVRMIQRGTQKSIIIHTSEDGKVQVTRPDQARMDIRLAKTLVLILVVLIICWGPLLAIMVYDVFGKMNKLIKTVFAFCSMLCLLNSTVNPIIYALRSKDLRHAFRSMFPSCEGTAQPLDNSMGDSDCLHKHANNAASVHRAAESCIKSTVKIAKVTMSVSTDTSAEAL

C=C(C)[C@@H]1CCC(C)=C[C@H]1c1c(O)cc(CCCCC)cc1O [CBD, cannabidiol]
Effect against hyperthermia-induced seizures ([1]; 100 mg·kg−1, ref Anderson, Absalom, et al., 2019, Anderson et al., 2020, Kaplan et al., 2017): anticonvulsant

CCCc1cc(O)c(C/C=C(\C)CCC=C(C)C)c(O)c1 [CBGV, cannabigerivarin]
State of dosing preparation [2]: suspension | Temperature threshold for GTCS induced by hyperthermia vs vehicle [3, 20]: Neither cannabigerol (CBG) nor cannabigerivarin (CBGV) affected thresholds

O=C1CC(=O)N(c2ccccc2)c2cc(Cl)ccc2N1 [N‐desmethylclobazam]
Plasma concentrations of N-desmethylclobazam on CBGA co-administration [4, 21]: reduced | Plasma concentrations of N-desmethylclobazam when clobazam combined with CBGA ([4]; subchronic, chow): significantly lower

CCCc1cc(O)c(C/C=C(\C)CCC=C(C)C)c(O)c1C(=O)O [CBGVA, cannabigerovarinic acid]
Temperature threshold for GTCS induced by hyperthermia vs vehicle [3, 22]: significantly elevated | Effective (anticonvulsant) dose against hyperthermia-induced seizures ([3]; Scn1a+/− mice): 100 mg/kg

CCCCCc1cc(O)c(C/C=C(\C)CCC=C(C)C)c(O)c1C(=O)O [CBGA, cannabigerolic acid]
Effect at cannabinoid CB1 receptor [5]: did not affect | Modulation of GABA-evoked currents at high concentration ([6]; 30 μM CBGA, GABA 15 μM): substantially reduced | EC50 ([6]; EC50, positive modulation of GABA-evoked currents, GABA 15 μM): 0.91 µM | Emax ([6]; read-out: Maximum modulation of GABA-evoked peak currents (E max)): 271 ± 40% | Agonist activity at GPR55 [7]: not an agonist | Spontaneous GTCS frequency ([8]; 2500 mg·kg−1 chow, oral subchronic, 60-h recording): significantly increased | Survival to P30 relative to controls ([8]; 1400 and 2500 mg·kg−1 chow, oral): did not differ | Proportion of mice experiencing GTCS during observation period ([8]; 1400 and 2500 mg·kg−1 chow, oral subchronic, 60-h recording): Neither dose of CBGA affected | Plasma concentration of CBGA on cotreatment with clobazam [4, 21]: significantly increased | Plasma CBGA concentrations on cotreatment with clobazam ([4]; subchronic, chow): no effect | Peak GABA current after preincubation (percentage of GABA response) [9]: 31 ± 11% | CC50 vs vehicle, 6-Hz threshold test ([10]; 10 mg·kg−1 i.p.): significantly lower | CC50 vs vehicle, 6-Hz threshold test ([10]; 30 mg·kg−1 i.p.): significantly lower | CC50 vs vehicle, 6-Hz threshold test ([10]; 100 mg·kg−1 i.p.): did not differ from vehicle | Brain penetration [11]: 2% | Brain–plasma ratio [11]: 0.02 | IC50 [12]: 22 µM | Non-specific calcium influx ([12]; 30 and 100 μM CBGA, wildtype and TRPV1-expressing cells): non‐specific increase in intracellular calcium | Agonist activity at TRPV1 ([12]; calcium influx): did not display agonist activity | IC50 ([13]; IC50, inhibition of GPR55 activation, rounded value of the discussion): ~5 µM | IC50 ([13]; IC50, inhibition of LPI-mediated GPR55 activity (pERK), LPI 4 μM (EC80)): 5.7 µM | IC50 ([13]; IC50, inhibition of ML-186-mediated GPR55 activity (pERK), ML-186 0.45 μM (EC80)): 4.8 µM | Mode of antagonism at GPR55 ([13]; ML-186 concentration–response curves with varying CBGA): non‐competitive antagonist | Agonist or antagonist activity at 242 GPCRs [14]: No agonist or antagonist activity | Temperature threshold for GTCS induced by hyperthermia vs vehicle [3, 23]: anticonvulsant; also recorded: significantly elevated | Temperature threshold for GTCS induced by hyperthermia vs vehicle [3, 22]: anticonvulsant | Effective (anticonvulsant) dose against hyperthermia-induced seizures ([3]; Scn1a+/− mice): 30 mg/kg | Temperature threshold for GTCS induced by hyperthermia vs vehicle [3, 20]: dose‐dependently increased | Effect at cannabinoid CB2 receptor [15]: did not affect

C=C(C)[C@@H]1CCC(C)=C[C@H]1c1c(O)cc(CCC)cc1O [CBDV, cannabidivarin]
State of dosing preparation [2]: near solubility limits | Aqueous solubility [2]: poor aqueous solubility | Temperature threshold for GTCS induced by hyperthermia vs vehicle [3, 23]: increase in GTCS temperature threshold

CCCCCc1cc(O)c(C/C=C(\C)CCC=C(C)C)c(O)c1 [CBG, cannabigerol]
State of dosing preparation [2]: near solubility limits | Aqueous solubility [2]: poor aqueous solubility | Mice seizure free (protected from GTCS) ([3]; 0.3 mg·kg−1 i.p., n = 12–18 per group): four | Temperature threshold for GTCS induced by hyperthermia vs vehicle [3, 20]: Neither cannabigerol (CBG) nor cannabigerivarin (CBGV) affected thresholds

CN1C(=O)CC(=O)N(c2ccccc2)c2cc(Cl)ccc21 [clobazam, reference compound]
Spontaneous GTCS frequency ([8]; 80 mg clobazam·kg−1 chow, oral, 60-h recording): significantly reducing | Survival to P30 ([8]; clobazam 80 mg·kg−1 chow alone or plus CBGA 1400 mg·kg−1 chow): neither treatment had any effect | Proportion of mice displaying GTCS ([8]; clobazam 80 mg·kg−1 chow alone or plus CBGA 1400 mg·kg−1 chow, controls 63%): 35% | Plasma clobazam concentrations on CBGA co-administration [4, 21]: did not affect | Temperature threshold for GTCS induced by hyperthermia vs vehicle ([3]; 1 mg·kg−1 single i.p., Scn1a+/− mice): significantly elevated

COc1ccc(S(=O)(=O)N2CCOCC2)cc1NC(=O)c1cc2c(s1)CCCC2 [ML‐186, reference compound]
EC80 concentration for GPR55 activation (pERK) [13]: 0.45 μM

Nc1nnc(-c2cccc(Cl)c2Cl)c(N)n1 [Lamotrigine]
Effect against MES-induced seizures [16]: anticonvulsant | Effect on seizures in Scn1a+/− mice [17]: proconvulsant

lysophosphatidylinositol [LPI, reference compound]
EC80 concentration for GPR55 activation (pERK) [13]: 4 μM

CCCCCc1cc2c(c(O)c1C(=O)O)C=CC(C)(CCC=C(C)C)O2 (stereo not drawn) [CBCA, cannabichromenic acid]
Effect against hyperthermia-induced seizures [1, 24]: anticonvulsant effects

CCCc1cc2c(c(O)c1C(=O)O)C=CC(C)(CCC=C(C)C)O2 (stereo not drawn) [CBCVA, cannabichromevarinic acid]
Effect against hyperthermia-induced seizures [1, 24]: anticonvulsant effects

C=C(C)[C@@H]1CCC(C)=C[C@H]1c1c(O)cc(CCC)c(C(=O)O)c1O [CBDVA, cannabidivarinic acid]
Temperature threshold for GTCS induced by hyperthermia vs vehicle [3, 22]: significantly elevated | Effective (anticonvulsant) dose against hyperthermia-induced seizures ([3]; Scn1a+/− mice): 100 mg/kg

CCCC(CCC)C(=O)O [valproic acid, reference compound]
Protection against seizure activity, MES threshold test [18]: 100% | Protection against seizure activity, 6-Hz threshold test ([10]; 300 mg·kg−1, 15 min prior): 100%

CCCc1cc(O)c2c(c1)OC(C)(C)[C@@H]1CCC(C)=C[C@@H]21 [Δ^9‐THCV, tetrahydrocannabivarin]
Temperature threshold for GTCS induced by hyperthermia vs vehicle ([3]; 3 mg·kg−1 single i.p., Scn1a+/− mice P14–16): proconvulsant | Effect against PTZ-induced seizures [19]: anticonvulsant effects
